In ChEMBL document CHEMBL4813940, “Design, synthesis and biological evaluation of novel benzoxaborole derivatives as potent PDE4 inhibitors for topical treatment of atopic dermatitis” (Eur J Med Chem, 2021):
Blank lines part the entries; values can stand above or below the molecule they belong to.

Legend:
[1] = target: T1, 3',5'-cyclic-AMP phosphodiesterase 4B (Homo sapiens, UniProt Q07343); assay: Inhibition of PDE4B (unknown origin) assessed as hydrolysis of [3H]-cGMP into [3H]-GMP incubated for 30 mins by scintillation of proximity assay; settings: in the assay text read “[3H]-cAMP into [3H]-AMP” for “[3H]-cGMP into [3H]-GMP”
T1 sequence (Q07343 whole entry): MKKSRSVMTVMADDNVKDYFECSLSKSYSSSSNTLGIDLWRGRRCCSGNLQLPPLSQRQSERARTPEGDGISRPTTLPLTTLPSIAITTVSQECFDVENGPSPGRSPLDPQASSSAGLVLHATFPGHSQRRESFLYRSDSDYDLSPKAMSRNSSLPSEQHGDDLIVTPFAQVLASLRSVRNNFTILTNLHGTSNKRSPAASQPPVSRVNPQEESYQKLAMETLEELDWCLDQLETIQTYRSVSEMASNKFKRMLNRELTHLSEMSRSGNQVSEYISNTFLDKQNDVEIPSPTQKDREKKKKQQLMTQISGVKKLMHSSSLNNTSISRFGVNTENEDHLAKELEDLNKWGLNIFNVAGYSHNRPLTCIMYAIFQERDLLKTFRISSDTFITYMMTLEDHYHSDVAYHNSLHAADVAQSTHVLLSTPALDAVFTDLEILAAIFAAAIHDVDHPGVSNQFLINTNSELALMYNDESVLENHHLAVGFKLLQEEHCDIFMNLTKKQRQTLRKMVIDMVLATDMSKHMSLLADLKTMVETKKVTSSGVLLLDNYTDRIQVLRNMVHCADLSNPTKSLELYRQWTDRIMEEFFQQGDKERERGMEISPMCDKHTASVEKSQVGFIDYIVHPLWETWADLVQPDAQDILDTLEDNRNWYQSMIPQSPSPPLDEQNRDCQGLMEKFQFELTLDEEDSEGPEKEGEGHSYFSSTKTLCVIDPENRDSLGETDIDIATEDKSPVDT
In short: (§1)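 Scintillation proximity assay of [3H]-cAMP or [3H]-cGMP hydrolysis to [3H]-AMP or [3H]-GMP. Enzyme was diluted to 1–2 nM in 50 mM Tris pH 7.5, 8.3 mM MgCl2 and 1.7 mM EGTA. Reaction was started by adding enzyme, test solution and radiolabelled substrate, then incubated at 30 °C for 30 min and stopped with SPA beads. Run in duplicate.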

Mus musculus [2] = assay: Antiinflammatory activity against PMA-induced ICR mouse ear oedema model assessed as reduction in ear swelling at 1 mg/ear topically administered and measured after 4 hrs; format: functional
In short: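 Male ICR mice, 8 weeks old. The sample was applied topically to the right ear at 1.0 mg/ear in ethanol before PMA. After 4 h the mice were killed by cervical dislocation and both ears were measured with a micrometer. Oedema was the thickness difference between the ears; inhibition was the percent reduction versus the model group.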

Homo sapiens [3] = species: Homo sapiens; assay: Selectivity index, ratio of IC50 for PDE1A (unknown origin) to IC50 for PDE4B (unknown origin)
Homo sapiens [4] = species: Homo sapiens; assay: Selectivity index, ratio of IC50 for PDE1B (unknown origin) to IC50 for PDE4B (unknown origin)
Homo sapiens [5] = species: Homo sapiens; assay: Selectivity index, ratio of IC50 for PDE1C (unknown origin) to IC50 for PDE4B (unknown origin)
Homo sapiens [6] = species: Homo sapiens; assay: Selectivity index, ratio of IC50 for PDE2A (unknown origin) to IC50 for PDE4B (unknown origin)
Homo sapiens [7] = species: Homo sapiens; assay: Selectivity index, ratio of IC50 for PDE3A (unknown origin) to IC50 for PDE4B (unknown origin)
Homo sapiens [8] = species: Homo sapiens; assay: Selectivity index, ratio of IC50 for PDE3B (unknown origin) to IC50 for PDE4B (unknown origin)
Homo sapiens [9] = species: Homo sapiens; assay: Selectivity index, ratio of IC50 for PDE5A (unknown origin) to IC50 for PDE4B (unknown origin)
Homo sapiens [10] = species: Homo sapiens; assay: Selectivity index, ratio of IC50 for PDE7A (unknown origin) to IC50 for PDE4B (unknown origin)
Homo sapiens [11] = species: Homo sapiens; assay: Selectivity index, ratio of IC50 for PDE10A (unknown origin) to IC50 for PDE4B (unknown origin)
Mus musculus [12] = assay: Antiinflammatory activity against calcipotriol-induced atopic dermatitis mouse model assessed as swelling inhibition by measuring thickness of left ear at 30 mg/kg for 14 days (RVB = 0.26 +/- 0.01 mm); format: functional; settings: time 14 day
In short: (§2)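 Ointment was applied to the dorsal side of the left ear twice daily (30 mg/kg) for 14 days; the normal group received ethanol. On day 17 the mice were anaesthetized with 10% chloral hydrate and ear thickness was measured with a micrometer. Percent inhibition of the inflammatory reaction was calculated against untreated animals.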

Mus musculus [13] = assay: Antiinflammatory activity against calcipotriol-induced atopic dermatitis mouse model assessed as swelling inhibition by measuring thickness of right ear at 30 mg/kg for 14 days (RVB = 0.55 +/- 0.06 mm); format: functional; settings: time 14 day; in short: as §2
Mus musculus [14] = assay: Antiinflammatory activity against calcipotriol-induced atopic dermatitis mouse model assessed as swelling inhibition at 30 mg/kg for 14 days; format: functional; design: scale not given: the % may be the effect or the level left; settings: time 14 day; in short: as §2
[15] = Phototoxicity in albino guinea pig assessed as skin reaction score at 5 mg/kg topical treatment irradiated with 4.2 mw/cm2 UVA for 40 mins and measured after 24 hrs day of light irradiation by H and E staining based microscopic analysis; format: organism-based, Cavia porcellus; settings: in vivo, topical_or_ocular
In short: (§3)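 Albino guinea pigs (250–300 g) were randomized into 5 groups. Four 2 cm × 2 cm depilated areas beside the spine were prepared 24 h before dosing, and 0.2 mL of test substance was applied. Animals were restrained and exposed to UVA for 40 min. Erythema, eschar and oedema were scored visually at 1, 24, 48 and 72 h. Skin taken at 72 h was formalin-fixed, H&E-stained and read by a pathologist.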

[16] = Phototoxicity in albino guinea pig assessed as skin reaction score at 10 mg/kg topical treatment irradiated with 4.2 mw/cm2 UVA for 40 mins and measured after 24 hrs day of light irradiation by H and E staining based microscopic analysis; format: organism-based, Cavia porcellus; settings: in vivo, topical_or_ocular; in short: as §3
[17] = Phototoxicity in albino guinea pig assessed as skin reaction score at 24 mg/kg topical treatment irradiated with 4.2 mw/cm2 UVA for 40 mins and measured after 24 hrs day of light irradiation by H and E staining based microscopic analysis; format: organism-based, Cavia porcellus; settings: in vivo, topical_or_ocular; in short: as §3
[18] = Toxicity in Sprague-Dawley rat assessed as systemic toxicity at 700 mg/kg, po for 14 days; format: organism-based; settings: in vivo, 336 h, time 14 day
In short: (§4)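 Healthy male and female Sprague-Dawley rats, 8-week-old, randomised to three groups of 6 males + 6 females. Vehicle 1% CMC-Na or 400 and 700 mg/kg given by oral gavage once daily for 14 days. Mortality and clinical signs checked daily; body weight on days 0, 7, 14. Isoflurane euthanasia, macroscopic necropsy, weights of liver, kidney, testis, thymus, heart and lung.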

[19] = Toxicity in Sprague-Dawley rat assessed as death at 700 mg/kg, po for 14 days; format: organism-based; settings: in vivo, 336 h, time 14 day; in short: as §4
[20] = Toxicity in Sprague-Dawley rat assessed as liver/brain index at 400 to 700 mg/kg, po for 14 days; format: organism-based; settings: in vivo, 336 h, dose 400-700 mg/kg, time 14 day
In short: (§5)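 Sprague-Dawley rats, 8 weeks old, 6 male and 6 female per group. Dosed by oral gavage once daily for 14 days with 1% CMC-Na vehicle or 400 and 700 mg/kg. Animals were checked daily for mortality and clinical signs, with body weight recorded on days 0, 7 and 14. Rats were then euthanized under isoflurane, necropsied, and their organs weighed.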

[21] = Toxicity in Sprague-Dawley rat assessed as spleen/brain index at 400 to 700 mg/kg, po for 14 days; format: organism-based; settings: in vivo, 336 h, dose 400-700 mg/kg, time 14 day; in short: as §5
[22] = Toxicity in Sprague-Dawley rat assessed as white blood cell count at 400 to 700 mg/kg, po for 14 days; format: organism-based; settings: in vivo, 336 h, dose 400-700 mg/kg, time 14 day
[23] = Toxicity in Sprague-Dawley rat assessed as ALT at 400 to 700 mg/kg, po for 14 days; format: organism-based; settings: in vivo, 336 h, dose 400-700 mg/kg, time 14 day
[24] = Toxicity in Sprague-Dawley rat assessed as AST at 400 to 700 mg/kg, po for 14 days; format: organism-based; settings: in vivo, 336 h, dose 400-700 mg/kg, time 14 day
[25] = Toxicity in Sprague-Dawley rat assessed as blood pressure at 400 to 700 mg/kg, po for 14 days; format: organism-based; settings: in vivo, 336 h, dose 400-700 mg/kg, time 14 day
[26] = Toxicity in Sprague-Dawley rat assessed as blood glucose at 400 to 700 mg/kg, po for 14 days; format: organism-based; settings: in vivo, 336 h, dose 400-700 mg/kg, time 14 day
[27] = Phototoxicity in albino guinea pig assessed as infiltration of inflammatory cells at 10 mg/kg topical treatment irradiated with 4.2 mw/cm2 UVA for 40 mins and measured after 24 hrs day of light irradiation by H and E staining based microscopic analysis; format: organism-based, Cavia porcellus; settings: in vivo, topical_or_ocular, in the assay text read “72 hrs” for “24 hrs”; in short: as §3
[28] = Phototoxicity in albino guinea pig assessed as necrosis at 10 mg/kg topical treatment irradiated with 4.2 mw/cm2 UVA for 40 mins and measured after 24 hrs day of light irradiation by H and E staining based microscopic analysis; format: organism-based, Cavia porcellus; settings: in vivo, topical_or_ocular, in the assay text read “72 hrs” for “24 hrs”; in short: as §3
[29] = target: Dual specificity calcium/calmodulin-dependent 3',5'-cyclic nucleotide phosphodiesterase 1A (Homo sapiens, UniProt P54750); assay: Inhibition of PDE1A (unknown origin); in short: as §1
Chain of Dual specificity calcium/calmodulin-dependent 3',5'-cyclic nucleotide phosphodiesterase 1A (P54750 whole entry): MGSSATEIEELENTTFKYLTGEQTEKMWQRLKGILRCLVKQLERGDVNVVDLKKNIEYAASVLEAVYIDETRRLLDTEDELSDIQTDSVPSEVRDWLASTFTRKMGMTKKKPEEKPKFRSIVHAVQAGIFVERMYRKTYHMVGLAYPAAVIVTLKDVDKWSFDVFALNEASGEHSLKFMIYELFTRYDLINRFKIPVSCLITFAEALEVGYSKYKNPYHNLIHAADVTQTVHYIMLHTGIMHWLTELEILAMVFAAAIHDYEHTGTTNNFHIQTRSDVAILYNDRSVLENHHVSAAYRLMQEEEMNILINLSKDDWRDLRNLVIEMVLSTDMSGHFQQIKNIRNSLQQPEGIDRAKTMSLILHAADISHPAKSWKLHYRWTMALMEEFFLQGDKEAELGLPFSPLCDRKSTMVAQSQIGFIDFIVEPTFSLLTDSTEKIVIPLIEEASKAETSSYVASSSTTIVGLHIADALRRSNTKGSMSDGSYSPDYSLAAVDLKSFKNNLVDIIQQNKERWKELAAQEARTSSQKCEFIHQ

[30] = target: Dual specificity calcium/calmodulin-dependent 3',5'-cyclic nucleotide phosphodiesterase 1B (Homo sapiens, UniProt Q01064); assay: Inhibition of PDE1B (unknown origin); in short: as §1
[31] = target: Dual specificity calcium/calmodulin-dependent 3',5'-cyclic nucleotide phosphodiesterase 1C (Homo sapiens, UniProt Q14123); assay: Inhibition of PDE1C (unknown origin)
Chain of Dual specificity calcium/calmodulin-dependent 3',5'-cyclic nucleotide phosphodiesterase 1C (Q14123 whole entry): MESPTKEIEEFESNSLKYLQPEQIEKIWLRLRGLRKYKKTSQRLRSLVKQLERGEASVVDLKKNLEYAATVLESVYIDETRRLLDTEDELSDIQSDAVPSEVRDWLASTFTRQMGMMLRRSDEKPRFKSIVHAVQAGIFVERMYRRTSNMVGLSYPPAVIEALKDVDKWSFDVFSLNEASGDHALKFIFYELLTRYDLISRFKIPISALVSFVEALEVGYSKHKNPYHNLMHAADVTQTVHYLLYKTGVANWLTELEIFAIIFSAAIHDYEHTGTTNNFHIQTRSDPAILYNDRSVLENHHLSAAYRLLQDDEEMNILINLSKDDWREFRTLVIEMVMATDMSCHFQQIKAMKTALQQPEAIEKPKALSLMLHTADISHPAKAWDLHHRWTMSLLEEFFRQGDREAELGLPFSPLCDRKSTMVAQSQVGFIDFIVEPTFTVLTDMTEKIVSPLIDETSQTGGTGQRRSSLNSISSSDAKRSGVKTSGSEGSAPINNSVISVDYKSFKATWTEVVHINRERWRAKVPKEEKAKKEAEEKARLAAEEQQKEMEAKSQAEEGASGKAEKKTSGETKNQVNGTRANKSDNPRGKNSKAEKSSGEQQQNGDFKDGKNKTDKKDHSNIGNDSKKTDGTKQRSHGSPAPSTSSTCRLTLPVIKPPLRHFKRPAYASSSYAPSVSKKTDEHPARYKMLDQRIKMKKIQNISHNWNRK
In short: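 For PDE1A, PDE1B and PDE1C, the reaction buffer was also supplemented with 0.2 mM CaCl2 and […]. Otherwise the same SPA run as the other PDEs: [3H]-nucleotide hydrolysis at 30 °C for 30 min, in duplicate.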

[32] = target: cGMP-dependent 3',5'-cyclic phosphodiesterase (Homo sapiens, UniProt O00408); assay: Inhibition of PDE2A (unknown origin); in short: as §1
[33] = target: cGMP-inhibited 3',5'-cyclic phosphodiesterase 3A (Homo sapiens, UniProt Q14432); assay: Inhibition of PDE3A (unknown origin); in short: as §1
[34] = target: cGMP-inhibited 3',5'-cyclic phosphodiesterase 3B (Homo sapiens, UniProt Q13370); assay: Inhibition of PDE3B (unknown origin); in short: as §1
Chain of cGMP-inhibited 3',5'-cyclic phosphodiesterase 3B (Q13370 whole entry): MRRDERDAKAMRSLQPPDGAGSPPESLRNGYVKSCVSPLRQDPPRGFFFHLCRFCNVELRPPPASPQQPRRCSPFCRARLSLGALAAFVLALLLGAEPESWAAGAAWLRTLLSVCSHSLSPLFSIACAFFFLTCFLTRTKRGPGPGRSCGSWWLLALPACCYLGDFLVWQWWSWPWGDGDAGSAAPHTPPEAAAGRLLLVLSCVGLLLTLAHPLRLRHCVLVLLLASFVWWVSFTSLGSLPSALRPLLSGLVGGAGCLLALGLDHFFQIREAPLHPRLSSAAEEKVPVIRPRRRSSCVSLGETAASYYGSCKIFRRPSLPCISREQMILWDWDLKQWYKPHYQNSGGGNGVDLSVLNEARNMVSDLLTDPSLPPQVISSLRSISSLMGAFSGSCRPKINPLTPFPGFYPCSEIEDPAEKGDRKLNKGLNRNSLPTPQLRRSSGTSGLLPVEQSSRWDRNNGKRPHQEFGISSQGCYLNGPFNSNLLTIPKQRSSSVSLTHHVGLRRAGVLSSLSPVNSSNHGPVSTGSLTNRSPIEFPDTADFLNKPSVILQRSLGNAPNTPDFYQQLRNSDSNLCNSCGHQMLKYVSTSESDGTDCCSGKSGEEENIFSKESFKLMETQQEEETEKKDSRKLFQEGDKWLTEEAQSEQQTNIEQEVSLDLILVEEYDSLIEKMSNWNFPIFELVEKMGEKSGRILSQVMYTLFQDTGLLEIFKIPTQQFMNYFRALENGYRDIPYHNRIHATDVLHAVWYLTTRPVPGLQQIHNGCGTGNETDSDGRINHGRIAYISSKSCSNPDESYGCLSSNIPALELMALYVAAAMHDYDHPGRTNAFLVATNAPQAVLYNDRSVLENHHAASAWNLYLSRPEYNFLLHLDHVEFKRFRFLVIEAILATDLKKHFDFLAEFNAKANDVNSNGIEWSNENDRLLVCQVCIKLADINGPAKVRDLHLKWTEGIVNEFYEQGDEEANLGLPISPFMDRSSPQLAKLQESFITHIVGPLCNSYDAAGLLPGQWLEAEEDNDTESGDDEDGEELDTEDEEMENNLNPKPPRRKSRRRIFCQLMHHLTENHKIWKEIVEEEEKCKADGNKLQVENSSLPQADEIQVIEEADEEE

[35] = target: T1, 3',5'-cyclic-AMP phosphodiesterase 4B; assay: Inhibition of PDE4B (unknown origin); in short: as §1
[36] = target: cGMP-specific 3',5'-cyclic phosphodiesterase (Homo sapiens, UniProt O76074); assay: Inhibition of PDE5A (unknown origin); in short: as §1
[37] = target: High affinity 3',5'-cyclic-AMP phosphodiesterase 7A (Homo sapiens, UniProt Q13946); assay: Inhibition of PDE7A (unknown origin); in short: as §1
Chain of High affinity 3',5'-cyclic-AMP phosphodiesterase 7A (Q13946 whole entry): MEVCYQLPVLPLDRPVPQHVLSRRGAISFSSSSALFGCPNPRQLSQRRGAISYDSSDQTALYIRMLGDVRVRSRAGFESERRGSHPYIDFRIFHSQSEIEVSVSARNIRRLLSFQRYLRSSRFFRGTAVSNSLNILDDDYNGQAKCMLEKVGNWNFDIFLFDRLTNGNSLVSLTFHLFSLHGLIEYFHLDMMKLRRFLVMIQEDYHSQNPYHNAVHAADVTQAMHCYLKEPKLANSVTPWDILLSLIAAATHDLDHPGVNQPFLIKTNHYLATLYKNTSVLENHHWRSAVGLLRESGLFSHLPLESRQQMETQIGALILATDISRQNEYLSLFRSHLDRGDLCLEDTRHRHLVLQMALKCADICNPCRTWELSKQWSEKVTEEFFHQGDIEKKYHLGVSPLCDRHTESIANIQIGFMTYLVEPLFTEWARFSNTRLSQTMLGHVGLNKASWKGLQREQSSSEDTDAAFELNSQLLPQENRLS

[38] = target: cAMP and cAMP-inhibited cGMP 3',5'-cyclic phosphodiesterase 10A (Homo sapiens, UniProt Q9Y233); assay: Inhibition of PDE10A (unknown origin); in short: as §1
Chain of cAMP and cAMP-inhibited cGMP 3',5'-cyclic phosphodiesterase 10A (Q9Y233 whole entry): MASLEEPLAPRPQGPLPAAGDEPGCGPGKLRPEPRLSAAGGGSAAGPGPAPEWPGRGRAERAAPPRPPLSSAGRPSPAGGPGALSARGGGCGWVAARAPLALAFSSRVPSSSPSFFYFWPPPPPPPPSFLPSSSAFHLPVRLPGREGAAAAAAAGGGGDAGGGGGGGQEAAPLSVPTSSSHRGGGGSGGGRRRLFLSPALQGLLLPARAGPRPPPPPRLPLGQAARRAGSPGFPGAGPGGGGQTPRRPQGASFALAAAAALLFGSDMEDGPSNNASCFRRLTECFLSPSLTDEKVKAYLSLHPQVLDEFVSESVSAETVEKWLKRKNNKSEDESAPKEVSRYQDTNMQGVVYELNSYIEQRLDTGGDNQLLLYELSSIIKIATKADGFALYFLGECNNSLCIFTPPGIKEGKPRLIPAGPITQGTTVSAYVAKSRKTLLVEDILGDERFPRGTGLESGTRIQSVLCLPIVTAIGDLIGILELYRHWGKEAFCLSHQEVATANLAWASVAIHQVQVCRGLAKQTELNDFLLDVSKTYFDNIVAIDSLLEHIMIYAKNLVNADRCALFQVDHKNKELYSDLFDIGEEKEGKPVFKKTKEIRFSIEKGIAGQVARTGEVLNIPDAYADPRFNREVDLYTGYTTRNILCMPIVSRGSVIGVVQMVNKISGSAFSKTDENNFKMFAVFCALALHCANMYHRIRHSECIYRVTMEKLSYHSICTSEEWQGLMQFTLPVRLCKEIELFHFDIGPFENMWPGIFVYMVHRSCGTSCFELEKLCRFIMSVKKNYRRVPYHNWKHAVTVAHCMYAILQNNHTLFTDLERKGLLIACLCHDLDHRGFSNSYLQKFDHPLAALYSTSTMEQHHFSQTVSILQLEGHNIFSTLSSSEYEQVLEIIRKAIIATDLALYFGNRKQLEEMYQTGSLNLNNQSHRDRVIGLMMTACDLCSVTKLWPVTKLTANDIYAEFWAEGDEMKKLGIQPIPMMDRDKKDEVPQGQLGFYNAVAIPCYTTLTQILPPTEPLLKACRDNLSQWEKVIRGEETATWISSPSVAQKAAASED

[39] = target: T1, 3',5'-cyclic-AMP phosphodiesterase 4B; assay: Inhibition of PDE4B (unknown origin) assessed as hydrolysis of [3H]-cAMP into [3H]-AMP incubated for 30 mins by scintillation of proximity assay

IC50 [1]: 6.42 nM
SMILES: OB1OCc2cc(Oc3ccc4c(C(F)(F)F)cccc4n3)ccc21
inhibition (INH) (Mus musculus [2]): 58.05%

IC50 [1]: 6.44 nM
SMILES: COC(=O)c1cccc2nc(Oc3ccc4c(c3)COB4O)ccc12
inhibition (INH) (Mus musculus [2]): 55.62%

IC50 [39]: 3.05 nM
SMILES: CC(=O)c1cccc2nc(Oc3ccc4c(c3)COB4O)ccc12
inhibition (INH) (Mus musculus [2]): 39.56%

IC50 [39]: 17.3 nM
SMILES: CCOC(=O)c1cccc2nc(Oc3ccc4c(c3)COB4O)ccc12
inhibition (INH) (Mus musculus [2]): 57.69%

Second part, the molecule before the results:

SMILES: OB1OCc2cc(Oc3ccc4cc(C(F)(F)F)ccc4n3)ccc21
IC50 [1]: 0.42 nM
inhibition (INH) (Mus musculus [2]): 65.85%
Ratio IC50 (Homo sapiens [3]): 154
Ratio IC50 (Homo sapiens [4]): 138
Ratio IC50 (Homo sapiens [5]): 2060
Ratio IC50 (Homo sapiens [6]): 286
Ratio IC50 (Homo sapiens [7]): 19400
Ratio IC50 (Homo sapiens [8]): 17100
Ratio IC50 (Homo sapiens [9]): 1950
Ratio IC50 (Homo sapiens [10]): 83
Ratio IC50 (Homo sapiens [11]): 10800
Activity (Mus musculus [12]): 0.29 mm
Activity (Mus musculus [13]): 0.32 mm
Activity (Mus musculus [14]): 73.33%
Activity [15]: Non-Toxic
Activity [16]: Non-Toxic
Activity [17]: Non-Toxic
Activity [18]: Non-Toxic
Activity [19]: Non-Toxic
Activity [20]: Non-Toxic
Activity [21]: Non-Toxic
Activity [22]: Non-Toxic
Activity [23]: Non-Toxic
Activity [24]: Non-Toxic
Activity [25]: Non-Toxic
Activity [26]: Non-Toxic
Activity [27]: Non-Toxic
Activity [28]: Non-Toxic
IC50 [29]: 64.7 nM
IC50 [30]: 0.058 µM
IC50 [31]: 0.866 µM
IC50 [32]: 120 nM
IC50 [33]: 8.13 µM
IC50 [34]: 7.19 µM
IC50 [35]: 0.42 nM
IC50 [36]: 0.819 µM
IC50 [37]: 34.7 nM
IC50 [38]: 4.52 µM

SMILES: N#Cc1ccc2cc(Oc3ccc4c(c3)COB4O)ccc2c1
IC50 [1]: 25.5 nM

SMILES: N#Cc1ccc(Oc2ccc3c(c2)COB3O)cc1 [CRISABOROLE]
IC50 [1]: 57.2 nM
inhibition (INH) (Mus musculus [2]): 43.55%
Ratio IC50 (Homo sapiens [3]): 85
Ratio IC50 (Homo sapiens [4]): 271
Ratio IC50 (Homo sapiens [5]): 1080
Ratio IC50 (Homo sapiens [6]): 55
Ratio IC50 (Homo sapiens [7]): 970
Ratio IC50 (Homo sapiens [8]): 891
Ratio IC50 (Homo sapiens [9]): 850
Ratio IC50 (Homo sapiens [10]): 31
Ratio IC50 (Homo sapiens [11]): 1480
Activity (Mus musculus [12]): 0.29 mm
Activity (Mus musculus [13]): 0.37 mm
Activity (Mus musculus [14]): 32.5%
Activity [27]: Non-Toxic
Activity [28]: Non-Toxic
IC50 [29]: 5600 nM
IC50 [30]: 17.9 µM
IC50 [31]: 71 µM
IC50 [32]: 3630 nM
IC50 [33]: 64 µM
IC50 [34]: 58.8 µM
IC50 [35]: 70 nM
IC50 [36]: 56.1 µM
IC50 [37]: 2030 nM
IC50 [38]: 97.6 µM

SMILES: COC(=O)c1cnn2ccc(Oc3ccc4c(c3)COB4O)nc12
IC50 [1]: 46.2 nM
